High-throughput results (PubChem)
UHRF1 binding: UHRF1 methyl-DNA binding inhibition | inhibition, % at 4.4 µM | UHRF1 binding to methylated oligo, TR-FRET | AID 687016 | Q96T88 | 0.75% of 370,000 active; in the data active = inhibition above about 21%;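 note: UHRF1 SRA domain binding a hemimethylated CpG hairpin DNA probe; 0% = median of test compound wells and 100% = reference inhibitor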
LEDGF integ inh: blocks HIV-1 LEDGF/p75-dependent DNA integration | inhibition, % at 3.7 µM | 0.64% of 370,000 active | TR-FRET IN-LEDGF/p75 DNA integration, Eu/Cy5;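 active = inhibition above the screen-wide mean plus 3 SD, cut at about 13% in these data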;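 note: signal is the Cy5 over europium emission ratio at 671 and 618 nm; 0% = plate median of compound wells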
MBD2 inh: MBD2-methylated oligo binding inhibition; Q9UBB5; inhibition, % at 4.4 µM; TR-FRET, MBD2 binding to methylated oligonucleotide; 0.31% of 370,000 active; in the data active = inhibition above about 13%
RBBP9 inhibitor: inhibitors of human serine hydrolase RBBP9. O75884. recombinant RBBP9, FP-Rh probe fluorescence polarization. inhibition, % at 7.94 µM. 0.2% of 220,000 active;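 active = inhibition above the campaign mean of all tested compounds plus 3 SD, cut at about 14% in these data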;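 note: plate controls were DMSO wells with RBBP9 for no effect and wells lacking RBBP9 protein for full effect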
Target sequence (O75884 whole entry, looked up): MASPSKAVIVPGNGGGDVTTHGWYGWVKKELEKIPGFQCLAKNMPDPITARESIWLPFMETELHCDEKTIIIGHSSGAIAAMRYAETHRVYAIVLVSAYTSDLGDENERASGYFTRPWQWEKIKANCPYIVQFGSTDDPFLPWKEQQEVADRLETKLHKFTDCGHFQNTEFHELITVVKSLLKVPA
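Assay system: recombinant human RBBP9; Reagent: Serine-hydrolase probe FP-Rh, 375 nM pre-mixing; Doses: 7.94 µM single dose, 0.794% DMSO; Incubation: 30 min then 45 min, 25 °C; Detection: fluorescence polarization (mP), excitation 525 nm, emission 598 nm; Evaluation: percent inhibition from mP, scaled between DMSO and no-protein wells.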
ABHD5-PLIN5 inh: blocks binding of human ABHD5 to perilipin-5. inhibition, % at 4 µM. 0.78% of 360,000 active. AID 602281. Split G. princeps luciferase complementation, luminescence, 4 h;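 active = inhibition above the mean inhibition across every tested compound plus 3 SD, cut at about 22% in these data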;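 note: 0% = DMSO only wells and the 100% control is not disclosed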
PRMT1 FP inh: PRMT1 (human) inhibition, primary screen; Q99873; recombinant PRMT1, activity-based probe fluorescence polarization; inhibition, % at 2.79 µM; 1.3% of 370,000 active; AID 652257;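 active = inhibition above about 21% made by adding two undisclosed values, limit read from the data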
RBBP9 inh conf: human RBBP9 inhibition, confirmation | shares compounds with RBBP9 inhibitor | recombinant RBBP9, FP-Rh probe fluorescence polarization | inhibition, % at 7.94 µM | 36% of 410 active | AID 1537;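 active = inhibition above the hit cutoff derived for the primary screen, cut at about 15% in these data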;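 note: 0% = RBBP9 with DMSO and 100% = wells lacking RBBP9 protein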
* hit, by the source's call; · = not tested or not shown. This is a sample that favours compounds with a hit; in the whole collection about 3.1% have one here.

SMILES	UHRF1 binding	LEDGF integ inh	MBD2 inh	RBBP9 inhibitor	ABHD5-PLIN5 inh	PRMT1 FP inh	RBBP9 inh conf
O=C(CSc1nnc(-c2ccccc2)n1-c1ccc(Cl)cc1)Nc1cccc2ccccc12	-2.0	0.6	-2.0	·	·	-0.6	·
CCCC(=O)OC[C@H]1CN([C@H](C)c2ccccc2)S(=O)(=O)c2c(F)cccc2O1	-0.2	2.3	-1.2	·	·	-1.4	·
Oc1ccc(O)c(-c2cnns2)c1	1.2	-5.2	1.1	17.8*	4.7	15.1	55.2*
O=C(NCC1CCCO1)c1nn2c(C(F)(F)F)cc(-c3cccs3)nc2c1Br (configuration not stated)	-1.8	3.5	-0.6	·	-7.5	-3.5	·
Fc1ccc(/C=N/Nc2nn[nH]n2)cc1	-1.4	2.9	7.3	-3.8	0.6	0.8	·
COC(=O)c1ccc(N2C(=O)CC(N3CCN(c4ccccc4)CC3)C2=O)cc1 (configuration not stated)	4.1	2.2	-6.6	21.2*	1.6	5.7	10.3
O=Cc1ccc(OCc2cn(CC(=O)c3ccc(O)cc3)nn2)cc1	-0.2	2.3	-1.2	·	-2.4	-1.3	·
Cc1ccc(NC2c3ncccc3C(=O)N2c2ccccc2C)cc1C (configuration not stated)	1.9	4.2	-4.5	18.3*	-1.6	17.6	24.3*
CSc1nc(SCCO)c2sc3nc(-c4ccco4)c4c(c3c2n1)CC(C)(C)OC4	3.2	7.8	8.1	-8.7	15.8	22.1*	·
CCN(C(=O)CN1CCCCC1)c1c(N)n(Cc2ccccc2)c(=O)[nH]c1=O	3.6	2.6	2.0	·	2.2	-3.6	·
O=C1CSC(=S)N1/N=C/c1ccc(O)c(O)c1O	·	·	·	14.6*	2.4	·	27.1*
Cc1cc(O)ccc1N=Cc1c(C(F)(F)F)[nH][nH]c1=O	-9.6	1.0	-6.7	39.4*	-14.6	25.4*	13.7
C[C@H](O)[C@@H]1CN2CCc3c([nH]c4c(-c5ccccc5)cccc34)[C@@H]2C[C@@H]1N(C)C(=S)Nc1ccc(C#N)cc1	-0.6	3.9	-2.8	·	·	-2.8	·
O=C(CN1CCN(C(c2ccccc2)c2ccccc2)CC1)NCc1ccccc1	-1.3	-3.2	3.6	14.4*	2.9	-0.5	6.3
CN1CCC(N[C@@H](Cc2c[nH]c3ccccc23)C(=O)NCCCc2ccccc2)(C(=O)NCCc2c[nH]c3ccccc23)CC1	0.5	5.9	-0.7	·	·	-0.2	·
CC(NCc1ccco1)C(=O)N1CCOCC1 (configuration not stated)	-3.3	1.6	4.2	·	·	1.5	·
COc1ccc2[nH]c3c(NCCC4=CCCCC4)ncnc3c2c1	-2.4	1.8	-0.1	14.7*	-4.8	-4.3	29.9*
CCC(=O)Oc1ccc(C/C(=N\O)c2ccc(O)cc2O)o1	3.3	7.2	1.2	30.6*	-0.6	9.4	51.8*
CS(=O)(=O)c1ccc(C(=O)Nc2ccc(N3CCOCC3)cc2)c(Cl)c1	0.1	-5.5	5.8	0.1	-8.0	2.8	·
CC(=O)c1cc(-c2ccccc2)n(CC(=O)NCc2ccc(F)cc2)c1C	0.2	-1.1	3.4	·	·	-1.6	·
FC(F)(F)c1ccc(-c2nnc(-c3ccccn3)c(-c3ccccn3)n2)nc1	-5.1	4.2	-3.1	17.1*	-2.4	-3.5	2.7
CC(=O)Nc1ccc(CN2C(=O)C(C)ON=C2c2ccccc2-c2ccco2)cc1 (configuration not stated)	-2.8	-2.9	-1.6	·	11.1	22.6*	·
O=C(CSc1nc(-c2ccccc2)cc(=O)[nH]1)N1CCc2ccccc21	-1.2	1.2	2.5	15.8*	-2.1	-2.0	0.2
CCCc1nc2ccc(Br)cn2c1Cc1cccc(Cl)c1	21.0*	-1.6	7.8	·	-1.3	0.6	·
COC(=O)Nc1ccc(SCC(=O)c2cccc([N+](=O)[O-])c2)cc1	-2.8	-4.6	-1.4	·	-14.6	69.0*	·
CCN(CC)c1ccc(-n2c(O)c(C=C3N=c4ccccc4=N3)sc2=S)cc1	0.0	0.8	4.1	-9.9	-2.2	-1.2	·
COc1ccc(C2CC(=O)N3CN(Cc4ccco4)CSC3=C2C#N)cc1 (configuration not stated)	-9.6	1.5	-0.2	-3.0	-17.3	20.4	·
Cc1ccc(/C=C/C(=O)Nc2ccc(N(C)C)cc2)o1	-5.2	-1.8	0.9	4.2	0.9	1.9	·
